Source: ChEMBL document CHEMBL5230149, “Discovery of novel ketoxime ether derivatives with potent FXR agonistic activity, oral effectiveness and high liver/blood ratio” (Bioorg Med Chem, 2021)
Activity calls are given as the source filed them. The rule behind the calls is not given here.

Experiments:
[1] = target: T1, Bile acid receptor (Homo sapiens, UniProt Q96RI1); assay: Agonist activity at human FXR expressed in human Huh-7 cells co-transfected with FXRE-Luc reporter plasmid assessed as receptor transactivation incubated for 16 hrs by luciferase reporter gene assay; format: cell-based
T1 sequence (Q96RI1 whole entry): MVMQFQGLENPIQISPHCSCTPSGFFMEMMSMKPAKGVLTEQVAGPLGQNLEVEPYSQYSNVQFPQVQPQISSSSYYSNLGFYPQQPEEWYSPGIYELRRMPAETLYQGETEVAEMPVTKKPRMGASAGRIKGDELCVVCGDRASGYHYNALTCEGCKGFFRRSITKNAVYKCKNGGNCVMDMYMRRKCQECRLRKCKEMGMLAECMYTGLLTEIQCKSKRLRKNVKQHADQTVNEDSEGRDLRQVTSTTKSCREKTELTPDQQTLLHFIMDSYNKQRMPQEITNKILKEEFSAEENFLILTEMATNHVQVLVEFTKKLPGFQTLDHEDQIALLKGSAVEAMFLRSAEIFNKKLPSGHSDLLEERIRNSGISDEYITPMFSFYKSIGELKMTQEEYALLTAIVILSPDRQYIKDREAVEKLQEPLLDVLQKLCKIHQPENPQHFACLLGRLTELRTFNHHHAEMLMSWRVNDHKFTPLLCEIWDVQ

[2] = target: T2, Bile acid receptor (Mus musculus) (UniProt Q60641); assay: Agonist activity at FXR in C57BL/6J mouse hepatocytes assessed as upregulation of SHP mRNA expression incubated for 24 hrs by qRT-PCR analysis; format: cell-based; settings: Hepatocyte, filed as agonist, dose 0.4-10 µM
T2 sequence (whole entry): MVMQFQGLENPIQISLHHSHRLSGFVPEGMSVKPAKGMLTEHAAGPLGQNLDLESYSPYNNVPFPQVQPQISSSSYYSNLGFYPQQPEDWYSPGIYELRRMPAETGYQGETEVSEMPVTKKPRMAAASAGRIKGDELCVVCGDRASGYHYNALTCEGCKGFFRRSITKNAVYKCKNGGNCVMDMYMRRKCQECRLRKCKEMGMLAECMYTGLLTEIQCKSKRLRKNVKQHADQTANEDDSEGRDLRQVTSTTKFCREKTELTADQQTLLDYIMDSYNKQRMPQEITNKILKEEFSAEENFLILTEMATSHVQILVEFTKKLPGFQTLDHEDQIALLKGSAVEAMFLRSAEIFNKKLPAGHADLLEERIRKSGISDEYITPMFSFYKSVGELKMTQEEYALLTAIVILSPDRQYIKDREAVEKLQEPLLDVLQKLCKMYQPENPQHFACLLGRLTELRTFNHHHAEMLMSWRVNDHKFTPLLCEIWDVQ
Summary of the method: (§1)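 Hepatocytes isolated from overnight-fasted male C57BL/6J mice (8–12 weeks), allowed 4 h to adhere, then given vehicle (0.5% DMSO) or compound at 0.4, 2 and 10 μM for 24 h. TRIzol RNA extraction, then qRT-PCR with GAPDH normalization by ΔΔCt. Values are expressed as fold over vehicle (mean ± S.E.M, n = 3).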

[3] = Ratio of drug uptake in ICR mouse liver to plasma at 15 mg/kg, po measured after 8 hrs by LC-MS/MS analysis; format: ADME, organism-based
Summary of the method: (§2)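 Overnight-fasted male ICR mice (n = 3 per time point) received single oral 15 mg/kg and were refed 2 h later. Blood and liver were taken at 1.5, 4 and 8 h. Serum (10 µL) was precipitated with 100 µL methanol/acetonitrile (1:1). Liver was homogenized in ten times its weight of the same solvent. Supernatants were diluted 1:1 in ACN/H₂O and analyzed by LC-MS/MS. The ratio is liver conc (ng/g) over plasma conc (ng/mL).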

[4] = target: T2, Bile acid receptor (Mus musculus); assay: In vivo agonist activity at FXR in C57BL/6J mouse assessed as downregulation of CYP8B1 mRNA expression in liver at 10 mg/kg, po measured after 6 hrs by qRT-PCR analysis; format: functional, organism-based
Summary of the method: (§3)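 Male C57BL/6J mice (7–8 weeks) were fasted 3 h, then dosed orally once in 0.25% CMC-Na (wt/vol) vehicle. Sacrificed 6 h post-dose; liver snap-frozen at -80 °C. TRIzol RNA extraction and qRT-PCR with GAPDH normalization (ΔΔCt). Results are fold over vehicle group (mean ± S.E.M, n = 6).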

[5] = Drug uptake in ICR mouse liver at 15 mg/kg, po measured after 8 hrs by LC-MS/MS analysis; format: ADME, organism-based; settings: read-out: Drug uptake; summary of the method: as §2
[6] = target: T2, Bile acid receptor (Mus musculus); assay: Agonist activity at FXR in C57BL/6J mouse hepatocytes assessed as upregulation of BSEP mRNA expression at 0.4 to 10 uM incubated for 24 hrs by qRT-PCR analysis; format: cell-based; settings: Hepatocyte, filed as agonist, dose 0.4-10 µM; summary of the method: as §1
[7] = Ratio of drug uptake in ICR mouse liver to plasma at 15 mg/kg, po measured after 1.5 hrs by LC-MS/MS analysis; format: ADME, organism-based; summary of the method: as §2
[8] = target: T2, Bile acid receptor (Mus musculus); assay: In vivo agonist activity at FXR in C57BL/6J mouse assessed as fold upregulation of FGF15 mRNA expression in ileum at 10 mg/kg, po measured after 6 hrs by qRT-PCR analysis relative to control; format: functional, organism-based
Summary of the method: (§4)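 Fasting of male C57BL/6J mice (7–8 weeks) for 3 h preceded a single oral dose in 0.25% CMC-Na (wt/vol). Ileum was collected 6 h after dosing and snap-frozen. RNA was extracted with TRIzol for qRT-PCR, normalized to GAPDH (ΔΔCt). Reported as fold of vehicle group (mean ± SEM, n = 6).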

[9] = target: T2, Bile acid receptor (Mus musculus); assay: In vivo agonist activity at FXR in C57BL/6J mouse assessed as fold upregulation of SHP mRNA expression in ileum at 10 mg/kg, po measured after 6 hrs by qRT-PCR analysis relative to control; format: functional, organism-based; summary of the method: as §4
[10] = target: T2, Bile acid receptor (Mus musculus); assay: In vivo agonist activity at FXR in C57BL/6J mouse assessed as downregulation of CYP7A1 mRNA expression in liver at 10 mg/kg, po measured after 6 hrs by qRT-PCR analysis; format: functional, organism-based; summary of the method: as §3
[11] = Drug uptake in ICR mouse liver at 15 mg/kg, po measured after 1.5 hrs by LC-MS/MS analysis; format: ADME, organism-based; settings: read-out: Drug uptake; summary of the method: as §2
[12] = Ratio of drug uptake in ICR mouse liver to plasma at 15 mg/kg, po measured after 4 hrs by LC-MS/MS analysis; format: ADME, organism-based; summary of the method: as §2
[13] = target: T3, TGR5 (G-protein coupled bile acid receptor 1) (Homo sapiens, UniProt Q8TDU6); assay: Agonist activity at human TGR5 expressed in HEK293 cells co-transfected with CRE-Luc reporter plasmid assessed as receptor transactivation incubated for 5.5 hrs by luciferase reporter gene assay relative to OCA; format: cell-based; settings: read-out: Efficacy
T3 sequence (Q8TDU6 whole entry): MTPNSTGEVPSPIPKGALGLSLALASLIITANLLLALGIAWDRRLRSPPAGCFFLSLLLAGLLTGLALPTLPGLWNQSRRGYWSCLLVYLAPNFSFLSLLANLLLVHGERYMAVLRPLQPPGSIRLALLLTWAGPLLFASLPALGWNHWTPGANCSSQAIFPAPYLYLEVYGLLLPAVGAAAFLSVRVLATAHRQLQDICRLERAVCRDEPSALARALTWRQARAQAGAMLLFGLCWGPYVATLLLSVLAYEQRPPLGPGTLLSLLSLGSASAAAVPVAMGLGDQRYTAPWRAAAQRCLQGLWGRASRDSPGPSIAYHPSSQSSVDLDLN

[14] = target: T2, Bile acid receptor (Mus musculus); assay: In vivo agonist activity at FXR in C57BL/6J mouse assessed as fold upregulation of SHP mRNA expression in liver at 10 mg/kg, po measured after 6 hrs by qRT-PCR analysis relative to control; format: functional, organism-based; summary of the method: as §3
[15] = target: T2, Bile acid receptor (Mus musculus); assay: Agonist activity at FXR in C57BL/6J mouse hepatocytes assessed as fold upregulation of SHP mRNA expression at 10 uM incubated for 24 hrs by qRT-PCR analysis relative to control; format: cell-based; settings: Hepatocyte; summary of the method: as §1
[16] = Drug uptake in ICR mouse liver at 15 mg/kg, po measured after 4 hrs by LC-MS/MS analysis; format: ADME, organism-based; settings: read-out: Drug uptake; summary of the method: as §2
[17] = Plasma concentration in ICR mouse at 15 mg/kg, po measured after 8 hrs by LC-MS/MS analysis; format: ADME, organism-based; summary of the method: as §2
[18] = Plasma concentration in ICR mouse at 15 mg/kg, po measured after 1.5 hrs by LC-MS/MS analysis; format: ADME, organism-based; summary of the method: as §2
[19] = Plasma concentration in ICR mouse at 15 mg/kg, po measured after 4 hrs by LC-MS/MS analysis; format: ADME, organism-based; summary of the method: as §2
[20] = target: T4, G-protein coupled bile acid receptor 1 (Homo sapiens, UniProt Q8TDU6); assay: Agonist activity at human TGR5 expressed in HEK293 cells co-transfected with CRE-Luc reporter plasmid assessed as receptor transactivation incubated for 5.5 hrs by luciferase reporter gene assay; format: cell-based
T4 sequence (Q8TDU6 whole entry): T3 sequence (Q8TDU6 whole entry)

Work on `C/C(=N\OCc1cc(C(=O)O)ccc1C#N)c1ccc(OCc2c(-c3ccccc3OC(F)(F)F)noc2C2CC2)c(C)c1` yielded an EC50 [1] of 440 nM.

In the case of `COc1cc(/C(C)=N/OCc2cc(C)cc(C(=O)O)c2)ccc1OCc1c(-c2ccccc2OC(F)(F)F)noc1C1CC1`, the EC50 [1] is reported as over 1850 nM.

In the case of `C/C(=N\OCc1cncc(C(=O)O)c1)c1ccc(OCc2c(-c3c(Cl)cccc3Cl)noc2C2CC2)cc1Cl`, the EC50 [1] is reported as 65 nM.

Work on `C/C(=N\OCc1cccc(C(=O)O)c1)c1ccc(OCc2c(-c3c(Cl)cccc3Cl)noc2C2CC2)cn1` yielded an EC50 [1] of 234 nM.

Molecule `C/C(=N\OCc1cc(C)cc(C(=O)O)c1)c1ccc(OCc2c(-c3ccccc3OC(F)(F)F)noc2C2CC2)cc1Cl` has an EC50 [1] of 158 nM.

Work on `C/C(=N\OCc1cc(C)cc(C(=O)O)c1)c1ccc(OCc2c(-c3ccccc3OC(F)(F)F)noc2C2CC2)c(C)c1` yielded an EC50 [1] of 523 nM.

For `C/C(=N\OCc1cc(C(=O)O)ccc1C#N)c1ccc(OCc2c(-c3c(Cl)cccc3Cl)noc2C2CC2)cc1Cl`, the Activity [2] was “Dose-Dependent Effect”, the Kp at 8 h [3] was 43 and the Activity [4] was “Active”. For the same molecule, the EC50 [1] was 45.2 nM, the concentration at 8 h [5] was 341 ng/g and the Activity [6] was “Active”. For the same molecule, the Kp at 1.5 h [7] was 37, the fold change (FC) [8] was 5 and the fold change (FC) [9] was 20. For the same molecule, the Activity [10] was “Active”, the concentration at 1.5 h [11] was 4530 ng/g and the Kp at 4 h [12] was 57. The Emax at 5.5 h [13] was 1.1%, the fold change (FC) [14] was 2 and the fold change (FC) [15] was over 40. It also gave a concentration at 4 h [16] of 2610 ng/g, a concentration at 8 h [17] of 7.8 ng/mL and a concentration at 1.5 h [18] of 124 ng/mL. For the same molecule, the concentration at 4 h [19] was 45.4 ng/mL and the EC50 [20] was over 100000 nM.

`C/C(=N\OCc1cncc(C(=O)O)c1)c1ccc(OCc2c(-c3ccccc3OC(F)(F)F)noc2C2CC2)c(C)c1` gave an EC50 [1] of 1830 nM.

With `C/C(=N\OCc1cccc(C(=O)O)c1)c1ccc(OCc2c(-c3ccccc3OC(F)(F)F)noc2C2CC2)cc1Cl` the EC50 [1] was 108 nM.

Molecule `C/C(=N\OCc1cc(C)cc(C(=O)O)c1)c1ccc(OCc2c(-c3ccccc3OC(F)(F)F)noc2C2CC2)c(F)c1` has an EC50 [1] of 1340 nM.

For `C/C(=N\OCc1cccc(C(=O)O)c1)c1ccc(OCc2c(-c3c(Cl)cccc3Cl)noc2C2CC2)cc1Cl`, the EC50 [1] was 47.4 nM.
